{
  "source": "PubChem BioAssay AID588395",
  "about": "(Southern Research Specialized Biocontainment Screening …, 2011)",
  "note": "Activity calls are given as the source filed them.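 How the source made its calls: active means phage lysis blocked by at least 50% at any tested dose; inconclusive means replicate wells disagree with each other; inactive means the rest.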",
  "data": [
    {"system": "not listed separately", "assay": "inhibitors of K1F phage lysis, dose response, capsule biogenesis inhibitor project, E. coli UTI89, set 7 (AID 588395)", "conditions": "E. coli UTI89 K1F phage lysis inhibition, OD600 3 h; at 100 µM (top of the series)", "summary_of_the_method": "(§1)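 System: Uropathogenic Escherichia coli UTI89 (K1 capsule) bacterial culture. Buffer or medium: LB broth. Incubation: 1.25 h pre-infection at 37 °C, 3 h phage exposure. Compound dosing: 0.78–100 µM final, 1% DMSO. Measured by: OD600 absorbance. Control set: phage-resistant kpsM mutant culture as lysis-resistant comparison. Reagent: K1F phage infection after compound pre-exposure.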", "values": [
      {"smiles": "O=C(Nc1nc2ccc(F)cc2s1)c1ccc(Br)cc1", "inhibition of phage lysis": "-15.7% (inactive)"},
      {"smiles": "COc1ccc(NC(=O)c2ccc3ncccc3c2)cc1", "inhibition of phage lysis": "-4.29% (inactive)"},
      {"smiles": "O=C(Nc1nc2ccc(C(F)(F)F)cc2s1)c1ccc(Br)o1", "inhibition of phage lysis": "1.64% (inactive)"},
      {"smiles": "COc1ccc2nc(NC(=O)c3ccc(C)s3)sc2c1", "inhibition of phage lysis": "-3.86% (inactive)"},
      {"smiles": "COc1ccc(NC(=O)c2ccc3ncsc3c2)cc1", "inhibition of phage lysis": "4.51% (inactive)"},
      {"smiles": "COC(=O)c1ccc(NC(=O)c2ccc3ncsc3c2)cc1", "inhibition of phage lysis": "9.02% (inactive)"},
      {"smiles": "O=C(Nc1nc2ccc(F)cc2s1)c1ccc(Br)s1", "inhibition of phage lysis": "6.49% (inactive)"},
      {"smiles": "O=C(Nc1nc2ccc(Br)cc2s1)c1ccc(Br)o1", "inhibition of phage lysis": "9.79% (inactive)"},
      {"smiles": "O=C(Nc1nc2ccc(Cl)cc2s1)c1ccc(Br)cc1", "inhibition of phage lysis": "12.9% (inactive)"},
      {"smiles": "Cc1ccc(C(=O)Nc2nc3ccccc3s2)s1", "inhibition of phage lysis": "-9.44% (inactive)"},
      {"smiles": "O=S(=O)(Nc1nc2ccccc2s1)c1ccc(Br)s1", "inhibition of phage lysis": "-2.08% (inactive)"},
      {"smiles": "O=C(Nc1nc2ccc(OC(F)(F)F)cc2s1)c1ccc(Br)s1", "inhibition of phage lysis": "1.91% (inactive)"},
      {"smiles": "Cc1ccc(C(=O)Nc2nc3ccc(Br)cc3s2)s1", "inhibition of phage lysis": "-11.1% (inactive)"},
      {"smiles": "COc1ccc2nc(NC(=O)c3ccc(Br)cc3)[nH]c2c1", "inhibition of phage lysis": "-2.55% (inactive)"},
      {"smiles": "Cc1ccc(NC(=O)c2ccc3ncccc3c2)cc1", "inhibition of phage lysis": "0% (inactive)"},
      {"smiles": "O=C(Nc1nc2ccc(Cl)cc2s1)c1ccc(Br)s1", "inhibition of phage lysis": "6.12% (inactive)"},
      {"smiles": "O=C(Nc1nc2ccc(C(F)(F)F)cc2s1)c1ccc(Br)cc1", "inhibition of phage lysis": "2.13% (inactive)"},
      {"smiles": "O=C(Nc1cccnc1)c1ccc2ncsc2c1", "inhibition of phage lysis": "0.82% (inactive)"},
      {"smiles": "O=C(Nc1nc2ccc(F)cc2s1)c1ccc(Br)o1", "inhibition of phage lysis": "15.8% (inactive)"},
      {"smiles": "COC(=O)c1ccc(NC(=O)c2ccc3ncccc3c2)cc1", "inhibition of phage lysis": "39.1% (inactive)"},
      {"smiles": "O=C(Nc1nc2ccc(Br)cc2s1)c1ccc(Br)cc1", "inhibition of phage lysis": "2.55% (inactive)"},
      {"smiles": "O=C(Nc1nc2ccccc2s1)c1ccc(Br)o1", "inhibition of phage lysis": "0% (inactive)"},
      {"smiles": "COc1ccc2nc(NC(=O)c3ccc(Br)o3)sc2c1", "inhibition of phage lysis": "41.7% (inactive)"},
      {"smiles": "COc1ccc2nc(NC(=O)c3ccc(Br)s3)[nH]c2c1", "inhibition of phage lysis": "0.85% (inactive)"},
      {"smiles": "O=C(Nc1nc2ccc(C(F)(F)F)cc2s1)c1ccc(Br)s1", "inhibition of phage lysis": "2.86% (inactive)"},
      {"smiles": "O=C(Nc1nc2ccc(OC(F)(F)F)cc2s1)c1ccc(Br)o1", "inhibition of phage lysis": "-11.1% (inactive)"},
      {"smiles": "O=C(Nc1nc2ccc(Br)cc2s1)c1ccc(Br)s1", "inhibition of phage lysis": "18% (inactive)"},
      {"smiles": "COc1ccc2nc(NC(=O)c3ccc(Br)o3)[nH]c2c1", "inhibition of phage lysis": "0.41% (inactive)"},
      {"smiles": "O=C(Nc1nc2ccc(Cl)cc2s1)c1ccc(Br)o1", "inhibition of phage lysis": "-4.26% (inactive)"},
      {"smiles": "COc1ccc2nc(NS(=O)(=O)c3ccc(Br)s3)sc2c1", "inhibition of phage lysis": "-0.42% (inactive)"},
      {"smiles": "O=C(Nc1nc2ccccc2s1)c1ccc(Br)s1", "inhibition of phage lysis": "-6.12% (inactive)"},
      {"smiles": "O=C(Nc1nc2ccc(OC(F)(F)F)cc2s1)c1ccc(Br)cc1", "inhibition of phage lysis": "-15.3% (inactive)"},
      {"smiles": "O=C(Nc1ccc(C(F)(F)F)cc1)c1ccc2ncccc2c1", "inhibition of phage lysis": "2.46% (inactive)"},
      {"smiles": "O=S(=O)(Nc1nc2ccc(Br)cc2s1)c1ccc(Br)s1", "inhibition of phage lysis": "6.67% (inactive)"},
      {"smiles": "COc1ccc2nc(NC(=O)c3cc(Br)c(Br)s3)[nH]c2c1", "inhibition of phage lysis": "-1.23% (inactive)"},
      {"smiles": "Cc1ccc(C(=O)Nc2nc3ccc(Cl)cc3s2)s1", "inhibition of phage lysis": "-2.05% (inactive)"},
      {"smiles": "O=C(Nc1nc2ccccc2s1)c1ccc(Br)cc1", "inhibition of phage lysis": "1.7% (inactive)"},
      {"smiles": "O=C(Nc1ccc(Br)cc1)c1ccc2ncccc2c1", "inhibition of phage lysis": "-0.43% (inactive)"},
      {"smiles": "COc1ccc2nc(NC(=O)c3ccc(Br)cc3)sc2c1", "inhibition of phage lysis": "4.68% (inactive)"}
    ]},
    {"system": "E. coli UTI89 K1F phage lysis inhibition, OD600 3 h", "assay": "inhibitors of K1F phage lysis, dose response, capsule biogenesis inhibitor project, E. coli UTI89, set 7 (AID 588395)", "conditions": "not given", "summary_of_the_method": "as §1", "units": {"IC50": "nM"}, "values": [
      {"smiles": "COc1ccc2nc(NC(=O)c3ccc(Br)s3)sc2c1", "IC50": 2150},
      {"smiles": "O=C(Nc1ccncc1)c1ccc2ncsc2c1", "IC50": 1310}
    ]}
  ]
}
